From ChEMBL document CHEMBL1133721, “Antitumor polycyclic acridines. 7. Synthesis and biological properties of DNA affinic tetra- and pentacyclic acridines” (J Med Chem, 2000)

Legend:
Format in all cases: functional, cell-based
Conditions in all cases: Homo sapiens
NCI-H226 = test: Inhibitory activity against NCI-H226 cell line using MTT assay(mutant p53)
In short: (§1)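 Cells were grown in RPMI 1640 with 2 mM L-glutamine, penicillin/streptomycin and 10% heat-inactivated FCS. Drugs were taken from 10 mM DMSO stocks. Viability was read by MTT at 0.4 mg/mL final for 4 h at 37 °C, with formazan dissolved in DMSO plus glycine buffer and read at 550 nm. IC50 is the concentration halving absorbance versus untreated controls, taken from dose-response curves.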

NCI-H358 = test: Inhibitory activity against NCI-H358 cell line using MTT assay(mutant p53); in short: as §1
F460pv8/eto = test: Inhibitory activity against […] using MTT assay
In short: (§2)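 This is a 7-day MTT assay in RPMI 1640 with 2 mM L-glutamine, antibiotics and 10% heat-inactivated FCS. The H460pv8/eto variant was kept in 1 µM etoposide. MTT was used at 0.4 mg/mL final for 4 h at 37 °C, and formazan was dissolved in DMSO/glycine buffer and read at 550 nm. IC50 is the 50% absorbance reduction versus untreated controls, from dose-response curves.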

T47D = test: Inhibitory activity against T47D cell line using MTT assay (ER+,mutant p53); in short: as §1
MCF7 [1] = test: Inhibitory activity against MCF-7 wt cell line using MTT assay (ER+,pgR+,wildtype p53); in short: as §1
NCI-H322M = test: Inhibitory activity against NCI-H322 cell line using MTT assay(mutant p53); in short: as §1
NCI-H647 = test: Inhibitory activity against NCI-H647 cell line using MTT assay(mutant p53); in short: as §1
NCI/ADR-RES = test: Inhibitory activity against MCF-7/adr cell line using MTT assay; in short: as §1
MCF7 [2] = test: Inhibitory activity against MCF7wt cell line using MTT assay; in short: as §1
NCI-H460 [3] = test: Inhibitory activity against H460pv8 cell line using MTT assay; in short: as §2
NCI-H460 [4] = test: Inhibitory activity against NCI-H460 cell line using MTT assay; in short: as §2
MDA-MB-468 = test: Inhibitory activity against MDA-468 cell line using MTT assay (ER-, amplified EGFR, mutant p53); in short: as §1
A549 = test: Inhibitory activity against A549 cell line using MTT assay(Wild type p53); in short: as §1
MDA-MB-231 = test: Inhibitory activity against MDA-231 cell line using MTT assay (ER-,EGFR+,mutant p53); in short: as §1
ZR-75-1 = test: Inhibitory activity against ZR-75-1 cell line using MTT assay (ER+,pgr+,mutant p53); in short: as §1
SK-BR-3 = test: Inhibitory activity against SKBR-3 cell line using MTT assay (ER-amplified erB2,mutant p53); in short: as §1
NCI-H460 [5] = test: Inhibitory activity against NCI-H460 cell line using MTT assay(Wild type p53); in short: as §1

Structure (SMILES)	IC50 (NCI-H226)	IC50 (NCI-H358)	IC50 (T47D)	IC50 (MCF7 [1])	IC50 (NCI-H322M)	IC50 (NCI-H647)	IC50 (MCF7 [2])	IC50 (NCI-H460 [3])	IC50 (NCI-H460 [4])	IC50 (MDA-MB-468)	IC50 (A549)	IC50 (MDA-MB-231)	IC50 (SK-BR-3)	IC50 (NCI-H460 [5])	IC50 (F460pv8/eto)	IC50 (NCI/ADR-RES)	IC50 (ZR-75-1)
COc1cc(NS(C)(=O)=O)ccc1Nc1c2ccccc2nc2ccccc12 [AMSACRINE]	1010 nM	150 nM	220 nM	75 nM	210 nM	70 nM	75 nM	200 nM	60 nM	490 nM	30 nM	140 nM	60 nM	60 nM	40 nM	1160 nM	180 nM
Clc1ccc2c(c1)-c1cccc3nc4ccccc4c(c13)N2	> 10000 nM	6030 nM	5550 nM	1670 nM	> 10000 nM	5300 nM	1670 nM	3770 nM	3900 nM	310 nM	7100 nM	5450 nM	1030 nM	3900 nM	6470 nM	6310 nM	5590 nM
Cc1ccc2c(c1)-c1cccc3nc4ccccc4c(c13)N2	1220 nM	600 nM	2130 nM	180 nM	840 nM	800 nM	180 nM	490 nM	710 nM	170 nM	810 nM	550 nM	450 nM	710 nM	490 nM	1210 nM	390 nM
N#CCCCc1cc2cccc3c2c(n1)-c1ccccc1N3	1210 nM	2010 nM	3590 nM	3790 nM	1530 nM	1680 nM		1120 nM	1170 nM	1870 nM	1330 nM	2050 nM	3450 nM	1170 nM			2700 nM

Molecules with a lower IC50 (NCI-H226), results first:

IC50 (NCI-H226)	IC50 (NCI-H358)	IC50 (T47D)	IC50 (MCF7 [1])	IC50 (NCI-H322M)	IC50 (NCI-H647)	IC50 (MCF7 [2])	IC50 (NCI-H460 [3])	IC50 (NCI-H460 [4])	IC50 (MDA-MB-468)	IC50 (A549)	IC50 (MDA-MB-231)	IC50 (SK-BR-3)	IC50 (NCI-H460 [5])	Structure (SMILES)	IC50 (F460pv8/eto)	IC50 (NCI/ADR-RES)	IC50 (ZR-75-1)
240 nM	1500 nM	160 nM	85 nM	1590 nM	80 nM		390 nM	100 nM	600 nM	160 nM	150 nM	300 nM	100 nM	COc1cc([C@@H]2c3cc4c(cc3[C@@H](O[C@@H]3O[C@@H]5CO[C@@H](C)O[C@H]5[C@H](O)[C@H]3O)[C@H]3COC(=O)[C@H]23)OCO4)cc(OC)c1O [ETOPOSIDE]	740 nM		240 nM
170 nM	400 nM	270 nM	50 nM	140 nM	80 nM	50 nM	50 nM	70 nM	40 nM	80 nM	230 nM	20 nM	70 nM	Nc1ccc2c(c1)Nc1c3ccccc3nc3cccc-2c13	120 nM	355 nM	30 nM
